Assay results published in ChEMBL document CHEMBL1140214, “Antitumor activity of new substituted 3-(5-imidazo[2,1-b]thiazolylmethylene)-2-indolinones and 3-(5-imidazo[2,1-b]thiadiazolylmethylene)-2-indolinones: selectivity against colon tumor cells and effect on cell cycle-related events” (2008).
The source made the active and inactive calls. The rule behind the calls is not given here.

Assays:
[1] = Antitumor activity against human CNS cancer cells after 48 hrs by SRB assay; type: functional, Cancer cell lines; details: for TGI: read-out: pTGI (converted)
In short: (§1)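 NCI 60-cell panel two-stage screen: a single-dose pass at 10^-5 M, then five-dose testing for active compounds. Compounds were dissolved in DMSO and tested at five 10-fold dilutions, the highest 10^-4 M (10^-3 M in some cases). Results are given as the negative log molar concentration at three end points: pGI50, pTGI (total growth inhibition) and pLC50. Means are panel-subtype averages.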

[2] = Antitumor activity against human renal cancer cells after 48 hrs by SRB assay; type: functional, Cancer cell lines; details: for GI50 / TGI: Homo sapiens, Cancer cell lines, 48 h; for TGI: read-out: pTGI (converted); in short: as §1
[3] = system: HT-29; experiment: Increase in cellular tubulin condensation in human HT-29 cells at 1 uM after 24 hrs using DAPI staining by immunofluorescence technique; type: functional, cell-based
In short: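 HT-29 cells on glass coverslips at 1 × 10^4 cells/cm^2 were treated 24 h at 1 µM, or with 30 nM vincristine. After fixation they were stained overnight at 4 °C with anti-α-tubulin mouse monoclonal, then 1 h at room temperature with FITC anti-mouse IgG, and counterstained with DAPI. Imaging was by laser scanning confocal microscopy.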

[4] = system: Melanoma cell; experiment: Antitumor activity against human Melanoma cells after 48 hrs by SRB assay; type: functional; details: for TGI: read-out: pTGI (converted); in short: as §1
[5] = system: HT-29; experiment: Induction of apoptosis in human HT-29 cells assessed as caspase activity after 48 hrs by fluorimetric assay; type: functional, cell-based
In short: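 DEVDase (caspase) activity was measured fluorometrically in extracts of HT-29 cells treated for 24 or 48 h at the indicated concentrations.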

[6] = Antitumor activity against human Colon cancer cells after 48 hrs by SRB assay; type: functional, Cancer cell lines; details: for GI50 / TGI: Homo sapiens, Cancer cell lines, 48 h; for TGI: read-out: pTGI (converted); in short: as §1
[7] = system: HT-29; experiment: Cell cycle arrest in human HT-29 cells assessed as accumulation at G2/M phase at 2 uM after 24 hrs by flow cytometry; type: functional
In short: (§2)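 HT-29 cells were grown in RPMI 1640 with 10% FBS and 2 mM L-glutamine at 37 °C, 5% CO2, and treated 24 h after plating at 2 × 10^4 cells/cm^2. Exposure was 24 h at 0.5–2 µM test compound or 30 nM vincristine, with DMSO controls. Cells were stained with propidium iodide, RNase and NP-40 for 30 min in the dark, then DNA content was read by flow cytometry. Mean ± SEM, n=3.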

[8] = Antitumor activity against human ovarian cancer cells after 48 hrs by SRB assay; type: functional, Cancer cell lines; details: for GI50 / TGI: Homo sapiens, Cancer cell lines, 48 h; for TGI: read-out: pTGI (converted); in short: as §1
[9] = system: Leukemia cell; experiment: Antitumor activity against human Leukemia cells after 48 hrs by SRB assay; type: functional; details: for GI50 / TGI: Homo sapiens, Leukemia cell, 48 h; for TGI: read-out: pTGI (converted); in short: as §1
[10] = system: HT-29; experiment: Cell cycle arrest in human HT-29 cells assessed as accumulation at G2/M phase after 24 hrs by flow cytometry; type: functional, cell-based; in short: as §2
[11] = Antitumor activity against human Breast cancer cells after 48 hrs by SRB assay; type: functional, Cancer cell lines; details: for GI50 / TGI: Homo sapiens, Cancer cell lines, 48 h; for TGI: read-out: pTGI (converted); in short: as §1
[12] = system: HT-29; experiment: Inhibition of cell proliferation in human HT-29 cells at 2 uM; type: functional, cell-based
In short: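 HT-29 cells in RPMI 1640 with 10% FBS were exposed to compound in fresh medium 24 h after plating, with DMSO controls. Cells were counted daily and viability was checked by Trypan blue exclusion.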

[13] = system: NSCLC; experiment: Antitumor activity against human NSCLC cells after 48 hrs by SRB assay; type: functional; details: for GI50 / TGI: Homo sapiens, NSCLC, 48 h; for TGI: read-out: pTGI (converted); in short: as §1
[14] = Antitumor activity against human prostate cancer cells after 48 hrs by SRB assay; type: functional, Cancer cell lines; in short: as §1
[15] = biological target: T1, Ornithine decarboxylase (Homo sapiens) (UniProt P11926); experiment: Inhibition of ornithine decarboxylase in human HT-29 cells assessed as release of radioactive CO2 from [14C-carboxyl] ornithine; type: cell-based
T1 sequence (whole entry): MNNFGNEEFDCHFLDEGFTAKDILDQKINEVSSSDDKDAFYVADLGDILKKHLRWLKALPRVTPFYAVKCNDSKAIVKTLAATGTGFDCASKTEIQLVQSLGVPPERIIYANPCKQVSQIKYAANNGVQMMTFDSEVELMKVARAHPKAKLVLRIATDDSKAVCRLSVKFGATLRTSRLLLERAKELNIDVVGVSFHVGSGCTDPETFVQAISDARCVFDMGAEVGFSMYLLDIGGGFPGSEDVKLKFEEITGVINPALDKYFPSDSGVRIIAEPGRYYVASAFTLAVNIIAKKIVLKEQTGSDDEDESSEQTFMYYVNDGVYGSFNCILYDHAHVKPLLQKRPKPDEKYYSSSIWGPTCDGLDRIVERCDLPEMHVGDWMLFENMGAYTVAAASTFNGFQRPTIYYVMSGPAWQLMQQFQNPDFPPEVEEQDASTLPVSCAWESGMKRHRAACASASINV
In short: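 Extracts were taken from HT-29 cells after 24 h exposure to the indicated concentrations of test compound or vincristine. ODC activity was read as 14CO2 released from [14C-carboxyl]ornithine. Mean ± SEM, n=3.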

[16] = system: HT-29; experiment: Cell cycle arrest in human HT-29 cells assessed as accumulation at G2/M phase at 30 nM after 24 hrs by flow cytometry; type: functional, cell-based; in short: as §2
[17] = Homo sapiens, Cancer cell lines, 48 h, read-out: pGI50 (converted)
[18] = Homo sapiens, Cancer cell lines, 48 h
[19] = Homo sapiens, Melanoma cell, 48 h, read-out: pGI50 (converted)
[20] = Homo sapiens, Melanoma cell, 48 h

COc1ccc2c(c1)/C(=C\c1c(C)nc3sc(C)nn13)C(=O)N2
GI50 [1]: 2.51 µM | GI50 [1, 17]: 2.51 µM | TGI [1, 18]: 38 µM | GI [2]: 6.17 µM | GI50 [2]: 6.17 µM | TGI [2]: 91.2 µM | Activity [3]: Active | GI50 [4]: 6.31 µM | GI50 [4, 19]: 6.31 µM | TGI [4, 20]: 69.2 µM | Activity [5]: Active | GI [6]: 0.69 µM | GI50 [6]: 0.692 µM | TGI [6]: 41.7 µM | Activity [7]: 58% | GI [8]: 5.01 µM | GI50 [8]: 5.01 µM | TGI [8]: 72.4 µM | GI [9]: 1.15 µM | GI50 [9]: 1.15 µM | TGI [9]: 38 µM | Activity [10]: Dose-dependent effect | GI [11]: 2.63 µM | GI50 [11]: 2.63 µM | TGI [11]: 75.9 µM | Activity [12]: Active | GI [13]: 5.37 µM | GI50 [13]: 5.37 µM | TGI [13]: 56.2 µM | GI [14]: 3.89 µM | GI50 [14, 18]: 3.89 µM | Activity [15]: Dose-dependent effect

CC[C@]1(O)C[C@H]2CN(CCc3c([nH]c4ccccc34)[C@@](C(=O)OC)(c3cc4c(cc3OC)N(C=O)[C@H]3[C@@](O)(C(=O)OC)[C@H](OC(C)=O)[C@]5(CC)C=CCN6CC[C@]43[C@@H]65)C2)C1.O=S(=O)(O)O [VINCRISTINE SULFATE]
Activity [16]: Active | GI50 [1, 17]: 0.126 µM | TGI [1, 18]: 6.31 µM | GI [2]: 0.32 µM | GI50 [2]: 0.316 µM | TGI [2]: 20 µM | GI50 [4, 19]: 0.158 µM | CC50 ([4]; Homo sapiens, Melanoma cell, 48 h, read-out: pLC50 (the source's name) (converted)): 251 µM | TGI [4, 20]: 7.94 µM | GI [6]: 0.1 µM | GI50 [6]: 0.1 µM | TGI [6]: 3.98 µM | GI [8]: 0.32 µM | GI50 [8]: 0.316 µM | TGI [8]: 20 µM | GI [9]: 0.1 µM | GI50 [9]: 0.1 µM | TGI [9]: 15.8 µM | GI [11]: 0.32 µM | GI50 [11]: 0.316 µM | TGI [11]: 7.94 µM | GI [13]: 0.25 µM | GI50 [13]: 0.251 µM | TGI [13]: 15.8 µM | GI [14]: 0.13 µM | GI50 [14, 18]: 0.126 µM | TGI ([14]; Homo sapiens, Cancer cell lines, 48 h, read-out: pTGI (converted)): 6.31 µM | Activity [15]: Active
